In ChEMBL document CHEMBL1221205, “Structural and mechanistic basis of penicillin-binding protein inhibition by lactivicins” (Nat Chem Biol, 2007):
Values after ≈ are worked out from the molar mass of the structure shown.

Assays:
[1] = test system: Streptococcus pneumoniae; assay: Antibacterial activity against penicillin-resistant Streptococcus pneumoniae 5204 […]; format: functional
Summary of the method: (§1)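 Strains grown in Todd-Hewitt medium at 37 °C to OD600 0.3, then plated on Columbia blood agar with 5% horse blood containing LTV or PLTV at 0 to 100 µg ml-1. MIC taken as the concentration at visually determined growth arrest on plates. Ratio lines compare resistant-strain MIC with the R6 MIC obtained the same way.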

[2] = test system: Streptococcus pneumoniae; assay: Antibacterial activity against penicillin-resistant Streptococcus pneumoniae 38040505 […]; format: functional; summary of the method: as §1
[3] = test system: Streptococcus pneumoniae; assay: Ratio of MIC for penicillin-resistant Streptococcus pneumoniae 38040505 to MIC for penicillin-sensitive Streptococcus pneumoniae R6; format: functional; summary of the method: as §1
[4] = biological target: T1, Penicillin-binding protein 2x (Streptococcus pneumoniae serotype 4 (strain ATCC BAA-334 / TIGR4), UniProt P14677); assay: Inhibition of penicillin-resistant Streptococcus pneumoniae 5204 PBP2x after 120 mins by SDS-PAGE
Summary of the method: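 PBP2x-5204 (0.8 µM) preincubated with LTV for 120 min, then remaining active PBP counterlabeled with 10 µM fluorescein-ampicillin for 40 min. Bands resolved by SDS-PAGE with fluorescence imaging; background subtracted. IC50 fitted from residual activity versus inhibitor concentration. Kinetic work at 30 °C in 10 mM sodium phosphate pH 7.0.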

[5] = test system: Streptococcus pneumoniae; assay: Ratio of MIC for penicillin-resistant Streptococcus pneumoniae 5204 to MIC for penicillin-sensitive Streptococcus pneumoniae R6; format: functional; summary of the method: as §1
[6] = test system: Streptococcus pneumoniae; assay: Ratio of MIC for penicillin-resistant Streptococcus pneumoniae 4790 to MIC for penicillin-sensitive Streptococcus pneumoniae R6; format: functional; summary of the method: as §1
[7] = test system: Streptococcus pneumoniae; assay: Ratio of MIC for penicillin-resistant Streptococcus pneumoniae 38030509 to MIC for penicillin-sensitive Streptococcus pneumoniae R6; format: functional; summary of the method: as §1
[8] = test system: Streptococcus pneumoniae; assay: Antibacterial activity against penicillin-sensitive Streptococcus pneumoniae R6 […]; format: functional
Summary of the method: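 Strain grown in Todd-Hewitt medium at 37 °C to OD600 0.3, then plated on Columbia blood agar with 5% horse blood containing compound at 0 to 100 µg ml-1. MIC taken as the concentration giving visible growth arrest on plates.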

[9] = test system: Streptococcus pneumoniae; assay: Antibacterial activity against penicillin-resistant Streptococcus pneumoniae 38030509 […]; format: functional; summary of the method: as §1
[10] = test system: Streptococcus pneumoniae; assay: Antibacterial activity against penicillin-resistant Streptococcus pneumoniae 4790 […]; format: functional; summary of the method: as §1
[11] = biological target: T1, Penicillin-binding protein 2x; assay: Inhibition of penicillin-resistant Streptococcus pneumoniae 5204 PBP2x after 60 mins by SDS-PAGE
Summary of the method: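 PBP2x-5204 (0.8 µM) preincubated with PLTV for 60 min in 10 mM sodium phosphate pH 7.0, 30 °C, with 1% dimethylformamide. Residual active enzyme counterlabeled with 10 µM fluorescein-ampicillin for 40 min, then analyzed by SDS-PAGE and fluorescence. IC50 fitted from background-subtracted residual activity against inhibitor concentration.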

T1 sequence (P14677 whole entry, looked up): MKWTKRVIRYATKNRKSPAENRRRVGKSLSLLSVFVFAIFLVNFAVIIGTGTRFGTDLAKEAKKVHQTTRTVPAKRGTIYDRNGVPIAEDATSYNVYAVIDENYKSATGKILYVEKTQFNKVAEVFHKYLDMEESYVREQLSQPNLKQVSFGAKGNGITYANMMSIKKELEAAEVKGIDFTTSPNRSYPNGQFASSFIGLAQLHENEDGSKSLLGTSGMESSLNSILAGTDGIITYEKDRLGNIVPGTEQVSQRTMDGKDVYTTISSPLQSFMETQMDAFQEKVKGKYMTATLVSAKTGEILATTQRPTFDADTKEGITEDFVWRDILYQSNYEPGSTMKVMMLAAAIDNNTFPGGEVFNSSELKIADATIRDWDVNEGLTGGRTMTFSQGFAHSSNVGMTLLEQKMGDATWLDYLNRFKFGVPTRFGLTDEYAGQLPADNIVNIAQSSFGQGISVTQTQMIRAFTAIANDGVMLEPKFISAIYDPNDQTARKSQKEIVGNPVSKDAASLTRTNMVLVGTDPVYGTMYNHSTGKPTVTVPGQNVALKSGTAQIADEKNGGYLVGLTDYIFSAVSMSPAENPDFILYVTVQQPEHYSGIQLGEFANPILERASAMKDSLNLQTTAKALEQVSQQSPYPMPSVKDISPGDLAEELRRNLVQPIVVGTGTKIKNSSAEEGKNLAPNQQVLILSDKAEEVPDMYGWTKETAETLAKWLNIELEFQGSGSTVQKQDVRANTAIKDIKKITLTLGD

Row | Compound | MIC [1] | MIC [2] | Ratio [3] | IC50 [4] | Ratio [5] | Ratio [6] | Ratio [7] | MIC [8] | MIC [9] | MIC [10] | IC50 [11]
1 | CC(=O)NC1CON(C2(C(=O)O)CCC(=O)O2)C1=O (centres undefined) [LACTIVICIN] | > 20 µg/mL | 10 µg/mL (≈ 36.7 µM) | 5 | 150 µM | 5 | 5 | 5 | 2 µg/mL (≈ 7.35 µM) | 20 µg/mL (≈ 73.5 µM) | 20 µg/mL (≈ 73.5 µM) | 
2 | CC1(C)S[C@@H]2[C@H](NC(=O)Cc3ccccc3)C(=O)N2[C@H]1C(=O)O [PENICILLIN G] | 6 µg/mL (≈ 17.9 µM) | 1.5 µg/mL (≈ 4.49 µM) | 150 |  | 150 | 150 | 150 | 0.01 µg/mL (≈ 0.0299 µM) | 2 µg/mL (≈ 5.98 µM) | 1.5 µg/mL (≈ 4.49 µM) | 
3 | O=C(COc1ccccc1)N[C@H]1CON([C@@]2(C(=O)O)CCC(=O)O2)C1=O [PHENOXYACETYL LACTIVICIN] | 90 µg/mL (≈ 247 µM) | 80 µg/mL (≈ 220 µM) | 5.3 |  | 5.3 | 5.3 | 5.3 | 15 µg/mL (≈ 41.2 µM) | > 100 µg/mL | > 100 µg/mL | 7.9 µM
